Assay outcomes from PubChem BioAssay.
NR2E3 ag-1 = agonists of human nuclear receptor NR2E3 | hit rate 0.12% among 320,000 | AID 2300 | inhibition of corepressor binding, % at 4.78 µM | Q9Y5X4 | GST-NR2E3/biotin-RetCOR TR-FRET, 1536-well;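 active = percent inhibition above the cutoff of mean plus 3 SD of all tested compounds, set per screening campaign, cut at about 20% in these data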
Target sequence (Q9Y5X4 whole entry, looked up): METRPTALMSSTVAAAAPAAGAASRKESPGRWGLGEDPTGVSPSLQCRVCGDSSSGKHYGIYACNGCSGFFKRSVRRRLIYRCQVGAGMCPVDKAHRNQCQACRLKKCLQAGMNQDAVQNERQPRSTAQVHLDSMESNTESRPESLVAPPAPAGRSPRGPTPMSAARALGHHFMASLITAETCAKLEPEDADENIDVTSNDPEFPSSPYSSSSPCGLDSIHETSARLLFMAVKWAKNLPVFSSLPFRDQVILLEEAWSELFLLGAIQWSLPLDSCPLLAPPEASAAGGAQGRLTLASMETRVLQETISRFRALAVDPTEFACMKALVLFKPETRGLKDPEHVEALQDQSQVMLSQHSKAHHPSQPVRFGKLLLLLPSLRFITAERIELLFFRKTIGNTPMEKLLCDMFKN
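Material – GST-tagged NR2E3 plus biotinylated RetCOR corepressor · Quantity – NR2E3 fusion 1.35 nM · Times – 5 h incubation at 4 °C · Medium – pH 7.5 Tris-based buffer · Technique – TR-FRET, Eu(K)-anti-GST donor, streptavidin-D2 acceptor, ex 340, em 617/671 nm · Benchmarks – high control biotin, low control 0.6% DMSO · Format – 1536-well plates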
697 NFkB inh = inhibitors of the PMA/ionomycin-induced NF-kB reporter in 697 B cells; 697 B-cell NF-kB luciferase reporter, 16 h; AID 435022; hit rate 0.33% among 330,000; inhibition, % at 4 µM; in the data active = inhibition above about 35%
JMJD2C inh = inhibitors of human GASC-1 (JMJD2C) demethylase; hit rate 0.069% among 330,000; GST-JMJD2C(1-420) H3K9me3 demethylation, DELFIA europium; Q9H3R0; AID 2099; inhibition, % at 2.35 µM;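 active = more than half of a compound's replicate wells show inhibition beyond 50%, single wells judged on their own value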;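 note: signal counts dimethyl H3K9 product captured on neutravidin plate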
NR2E3 ag-2 = activates human NR2E3 receptor | Q9Y5X4 | CHO-S Gal4-NCOR/VP16-NR2E3 two-hybrid, luciferase | inhibition of corepressor binding, % at 3.98 µM | hit rate 0.35% among 360,000 | AID 602229;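 active = inhibition above the mean of all tested compounds plus 3 SD, cut at about 70% in these data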;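 note: higher means lower luciferase signal from less NR2E3 corepressor binding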
Jurkat NFkB inh = lowers PMA/ionomycin-induced NF-kB signal in Jurkat cells. PMA/ionomycin-induced NF-kB luciferase reporter, luminescence. inhibition, % at 4 µM. hit rate 0.53% among 330,000; in the data active = inhibition above about 50%
GalR3 antagonist = human GalR3 antagonism; O60755; HEK293 GalR3-CNG cAMP membrane potential fluorescence; galR3 body fused to GalR1 C-terminus; inhibition, % at 3 µM; hit rate 0.44% among 360,000; AID 651719;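 active = inhibition above the screen-wide average plus 3 SD, cut at about 13% in these data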;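 note: forskolin and galanin both at EC90 stimulate the cells; cAMP rise reported by CNG channel membrane potential dye signal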
697 NFkB conf = lowers PMA/ionomycin-induced NF-kB signal in 697 B cells | shares compounds with 697 NFkB inh | 697 B-cell NF-kB luciferase, 16 h | inhibition, % at 4 µM | hit rate 35% among 2,000 | AID 449746; in the data active = inhibition mostly above about 28%, no sharp cut-off; inactive = mostly below about 22%
Numbers stand for hits; n = inactive; x = no result given. This is a sample that favours compounds with a hit; in the whole collection about 1.5% have one here.

SMILES | NR2E3 ag-1 | 697 NFkB inh | JMJD2C inh | NR2E3 ag-2 | Jurkat NFkB inh | GalR3 antagonist | 697 NFkB conf
Cc1ccc(C(=O)Nc2cccc(C(=O)NCc3ccccc3)c2)o1 | n | 36 | n | n | n | n | n
COc1ccc2nc(NC(=O)Nc3ccccc3OC)sc2c1 | n | n | n | n | n | n | n
CCOc1ccc(-n2c(SCC(=O)Nc3ccc4c(c3)OCCO4)nc3c(c2=O)SCC3)cc1 | n | 37.8 | n | n | n | n | 32.3
COc1cc(NC(=O)c2cc3c(C)nc4ccccc4c3o2)cc(OC)c1OC | n | 37 | n | n | n | x | 44
CC(=O)c1cc(Cl)ccc1OC(=O)c1ccco1 | n | n | n | n | n | n | x
COc1cc(/C=C/c2cc(OC(C)=O)c3ccccc3n2)c(OC(C)=O)c([N+](=O)[O-])c1 | n | n | n | n | n | n | x
CCN1C(=O)c2cccc3c(S(=O)(=O)Nc4nc(C)cs4)ccc1c23 | n | n | n | n | n | x | x
O=C(O)c1cc(-c2ccc(Cl)cc2)n(-c2ccc(F)cc2)n1 | n | n | n | n | n | n | x
Cc1cccc(CN2CCN(C3CN(Cc4cn(Cc5ccc(C(F)(F)F)cc5)nn4)S(=O)(=O)C3)CC2)c1 (stereo not drawn) | x | x | x | x | x | n | x
CC(C)CN1C(=O)c2ccc(C(=O)Nc3ccccc3C(=O)O)cc2C1=O | n | n | n | n | n | n | x
C=CCN1C(=O)C2(OCCCO2)c2cc(C)ccc21 | n | n | n | n | n | n | x
CC(C)(C)CN1C(N)=NC[C@@H]1Cc1ccc(O)cc1 | n | 43.7 | n | n | n | n | n
O=C(CCCc1ccncc1)c1ccccc1 | x | x | x | n | x | n | x
CCOC(=O)COc1cnc2ccccc2n1 | n | n | n | n | n | n | x
Cc1ccc(S(=O)(=O)Nc2cc3c4c(c2)CCC(=O)N4CCC3)cc1 | n | n | n | n | n | n | x
CCn1c(=O)cc(SCC(=O)N2CCN(C3CCCCC3)CC2)c2ccccc21 | n | 48 | n | n | n | n | n
Cc1cc(C(=O)Cn2nnc3ccccc3c2=O)c(C)n1Cc1cccs1 | n | n | n | n | n | n | n
COc1cc(-c2nc3ccc(N4CCN(C)CC4)cc3[nH]2)cc(OC)c1OC | n | 38 | n | n | n | n | 31
Cc1ccc(C(=O)OCC(=O)N(CC(C)C)c2c(N)n(Cc3ccccc3)c(=O)[nH]c2=O)o1 | n | 40 | n | n | n | n | 26
Cc1cc(Nc2cnc3ccccc3n2)n(-c2ccccc2)n1 | n | n | n | n | n | n | x
NCCOc1ccccc1-c1ccccc1 | n | n | n | n | n | n | x
Nc1ccc(C(=O)OCc2nc3cc4ccccc4cc3[nH]2)cc1 | n | n | n | n | n | n | n
CCC(=O)N1c2ccc(S(=O)(=O)N3CCN(CC)CC3)cc2CC1C (stereo not drawn) | n | n | n | n | n | n | x
COC1=CC(=O)OC(c2cccc(Cl)c2)C1 (stereo not drawn) | x | x | x | x | x | n | x
CCOC(=O)Cc1csc(NC(=S)NC(=O)c2ccc(C)cc2)n1 | n | 70 | n | n | n | n | 89
CC(C)[C@H](N)c1nnc(SCC(=O)c2ccc(Cl)cc2)o1 | n | 58.0 | n | n | n | n | 35.3
CCNC(=O)C1(C)CCCN(C(=O)c2sccc2C)C1 (stereo not drawn) | x | x | x | n | x | n | x
Cc1ccc(-c2c[n+]3c(n2-c2ccccc2)SCC3)cc1 | n | 39 | n | n | n | n | 42
CC(=O)N1N=C(c2ccccc2OC(=O)/C=C/c2ccccc2)CC1c1ccccc1 (stereo not drawn) | n | n | n | x | n | n | x
Cc1cc(Cl)ccc1NC(=O)c1ccc2c(c1)OCO2 | n | n | n | n | n | n | x
